Test results as given in ChEMBL document CHEMBL2380235, “Discovery of N-{4-[(3-hydroxyphenyl)-3-methylpiperazin-1-yl]methyl-2-methylpropyl}-4-phenoxybenzamide analogues as selective kappa opioid receptor antagonists” (J Med Chem, 2013).
The source made the active and inactive calls. No cut-off for these calls is given here.

Tests used:
Homo sapiens [1] = species: Homo sapiens; assay: Selectivity ratio of Ke for human mu opioid receptor to Ke for human kappa opioid receptor
[2] = target: Kappa-type opioid receptor (Homo sapiens) (UniProt P41145); assay: Antagonist activity at human kappa opioid receptor expressed in CHO cells assessed as inhibition of U69,593-stimulated [35S]GTPgammaS binding; type: functional, cell-based
Method in brief: (§1)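 Agonist concentration-response curves (eight concentrations, duplicate) were run with or without a single test-compound concentration. Ke = [L]/(DR−1), where [L] is the test-compound concentration and DR is the ratio of agonist EC50 with versus without compound. At least two test-compound concentrations were used, chosen to shift agonist EC50 rightward at least four-fold while keeping a clear upper asymptote.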

[3] = target: Kappa-type opioid receptor (Homo sapiens) (UniProt P41145); assay: Antagonist activity at human kappa opioid receptor expressed in CHO cells assessed as inhibition of U69,593-stimulated [35S]GTPgammaS binding at 10 nM relative to control; type: functional, cell-based
[4] = target: Delta-type opioid receptor (Homo sapiens) (UniProt P41143); assay: Intrinsic activity at human delta opioid receptor expressed in CHO cells at 10 uM by [35S]GTPgammaS binding assay; type: functional, cell-based
Homo sapiens [5] = species: Homo sapiens; assay: Selectivity ratio of Ke for human delta opioid receptor to Ke for human kappa opioid receptor
[6] = target: Kappa-type opioid receptor (Homo sapiens) (UniProt P41145); assay: Intrinsic activity at human kappa opioid receptor expressed in CHO cells at 10 uM by [35S]GTPgammaS binding assay; type: functional, cell-based
[7] = target: Delta-type opioid receptor (Homo sapiens) (UniProt P41143); assay: Antagonist activity at human delta opioid receptor expressed in CHO cells assessed as inhibition of DPDPE-stimulated [35S]GTPgammaS binding; type: functional, cell-based; method in brief: as §1
[8] = target: Mu-type opioid receptor (Homo sapiens) (UniProt P35372); conditions: CHO
Sequence of Mu-type opioid receptor (Homo sapiens) (P35372 whole entry): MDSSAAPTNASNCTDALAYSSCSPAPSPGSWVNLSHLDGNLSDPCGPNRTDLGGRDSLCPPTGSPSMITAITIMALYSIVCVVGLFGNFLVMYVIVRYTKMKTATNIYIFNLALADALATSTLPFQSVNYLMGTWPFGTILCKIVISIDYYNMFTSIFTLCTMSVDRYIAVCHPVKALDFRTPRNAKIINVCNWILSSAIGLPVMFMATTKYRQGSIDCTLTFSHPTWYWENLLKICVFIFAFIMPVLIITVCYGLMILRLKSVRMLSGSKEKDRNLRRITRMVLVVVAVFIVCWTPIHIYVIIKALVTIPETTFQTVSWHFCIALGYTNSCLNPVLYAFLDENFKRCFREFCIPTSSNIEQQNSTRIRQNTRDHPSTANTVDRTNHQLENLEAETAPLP

Sequence of Delta-type opioid receptor (Homo sapiens) (P41143 whole entry): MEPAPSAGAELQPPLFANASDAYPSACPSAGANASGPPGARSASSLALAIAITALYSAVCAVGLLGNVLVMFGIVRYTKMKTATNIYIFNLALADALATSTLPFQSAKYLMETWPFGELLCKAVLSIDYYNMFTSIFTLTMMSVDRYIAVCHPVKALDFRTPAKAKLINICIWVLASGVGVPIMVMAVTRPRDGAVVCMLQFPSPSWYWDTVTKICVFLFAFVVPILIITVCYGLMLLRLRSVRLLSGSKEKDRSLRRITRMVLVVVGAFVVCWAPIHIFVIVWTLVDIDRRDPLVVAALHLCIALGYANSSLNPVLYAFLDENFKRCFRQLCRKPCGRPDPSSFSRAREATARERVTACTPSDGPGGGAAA
Sequence of Kappa-type opioid receptor (Homo sapiens) (P41145 whole entry): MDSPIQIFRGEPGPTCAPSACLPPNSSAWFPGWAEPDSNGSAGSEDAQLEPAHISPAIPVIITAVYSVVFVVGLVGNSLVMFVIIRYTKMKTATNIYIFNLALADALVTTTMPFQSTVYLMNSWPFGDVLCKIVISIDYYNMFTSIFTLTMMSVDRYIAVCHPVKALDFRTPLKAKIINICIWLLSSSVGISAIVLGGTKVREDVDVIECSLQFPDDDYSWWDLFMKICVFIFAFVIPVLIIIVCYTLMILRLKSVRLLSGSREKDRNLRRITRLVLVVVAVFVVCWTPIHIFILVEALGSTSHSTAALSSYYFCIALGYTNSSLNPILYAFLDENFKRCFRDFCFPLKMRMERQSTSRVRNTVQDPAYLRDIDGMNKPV

Ratio Ke (Homo sapiens [1])	Ke [2] [nM]	inhibition [3] [%]	Activity [4]	Ratio Ke (Homo sapiens [5])	Activity [6]	Ke [7] [nM]	Ke [8] [nM]	SMILES
7.5	2.8	> 60	inactive	83	inactive	–	–	CCCCc1ccc(C(=O)N[C@H](CN2CCN(c3cccc(O)c3)[C@@H](C)C2)C(C)C)cc1
36	2.8	–	inactive	723	inactive	2020	101	CC(C)[C@@H](CN1CCN(c2cccc(O)c2)[C@@H](C)C1)NC(=O)c1ccc(Oc2ccccc2)cn1
4.7	1.87	> 60	inactive	137	inactive	–	–	CC(C)[C@@H](CN1CCN(c2cccc(O)c2)[C@@H](C)C1)NC(=O)c1ccc(-c2ccccc2)cc1
43	0.42	–	inactive	20	inactive	8.3	18	CC(C)[C@@H](CN1CCN(c2cccc(O)c2)[C@@H](C)C1)NC(=O)c1ccc(Oc2cccc(Cl)c2)cc1
3	3	–	inactive	5	inactive	15	8.2	Cc1ccc(O)c(Oc2ccc(C(=O)N[C@H](CN3CCN(c4cccc(O)c4)[C@@H](C)C3)C(C)C)cc2Cl)c1
28	0.76	–	inactive	126	inactive	96	21.1	CC(C)[C@@H](CN1CCN(c2cccc(O)c2)[C@@H](C)C1)NC(=O)c1ccc(Oc2ccccc2F)cc1

SMILES	Ratio Ke (Homo sapiens [1])	Ke [2] [nM]	inhibition [3] [%]	Activity [4]	Ratio Ke (Homo sapiens [5])	Activity [6]	Ke [7] [nM]	Ke [8] [nM]
CC(C)[C@@H](CN1CCN(c2cccc(O)c2)[C@@H](C)C1)NC(=O)c1ccc(Oc2ccccc2)cc1	60	0.85	> 60	inactive	671	inactive	570	51
CC(C)[C@@H](CN1CCN(c2cccc(O)c2)[C@@H](C)C1)NC(=O)c1ccc(Oc2cccc(O)c2)cc1	37	1.85	–	inactive	338	inactive	625	69
Cc1ccc(Oc2ccc(C(=O)N[C@H](CN3CCN(c4cccc(O)c4)[C@@H](C)C3)C(C)C)cc2)cc1	29	0.69	–	inactive	272	inactive	188	20
